For series [1], the system named is Plasmodium berghei. The experiment in a line: Antimalarial activity against Plasmodium berghei infected in Swiss Webster mouse assessed as mouse survival rate at 11 mg/kg administered once daily via oral gavage for 4 consecutive days beginning 1 hr after infection measured on day 12 post infection relative to control. The format is functional. The method, boiled down:
(§1)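 Mice given an intraperitoneal injection of P. berghei-infected erythrocytes taken from a previously infected animal. Oral dosing once daily for 4 consecutive days, starting 1 h after infection. Vehicle: polyethylene glycol 300/propylene glycol/water (weight ratio 55/25/20). Percent survival recorded daily from day 4 to day 20. Chloroquine 30 mg/kg and vehicle-only groups served as controls.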

For series [2], the system named is Lymphocyte. The series is described as follows: Genotoxicity in human lymphocytes at 0.5 to 355 ug/mL after 3 hrs in presence of rat liver S9 fraction by micronucleus assay. The format is toxicity, cell-based. To be noted: s9, 3 h.
In series [3] the test system is Plasmodium berghei. The experiment in a line: Antimalarial activity against Plasmodium berghei infected in Swiss Webster mouse assessed as mouse survival rate at 0.3 mg/kg administered once daily via oral gavage for 4 consecutive days beginning 1 hr after infection measured on day 6 post infection relative to control. The format is functional. In short, it runs like this: as §1

The test system of series [4] is Rattus norvegicus. The experiment in a line: Genotoxicity in rat assessed as change in polychromatic erythrocytes in bone marrow at 2000 mg/kg administered via oral gavage measured after 48 hrs post dose by micronucleus assay relative to control. In kind it is toxicity, organism-based. Conditions: in vivo.
The test system of series [5] is Plasmodium falciparum. The experiment in a line: Antimalarial activity against Plasmodium falciparum NF54 infected in human erythrocytes assessed as reduction in [3H]-hypoxanthine incorporation preincubated for 24 hrs followed by [3H]-hypoxanthine addition measured after 24 hrs by scintillation counting method. The format is functional, cell-based.
In series [6] the test system is Lymphocyte. The series is described as follows: Genotoxicity in human lymphocytes assessed as replication index at 355.15 ug/mL after 3 hrs in absence of rat liver S9 fraction by micronucleus assay relative to control. In kind it is toxicity, cell-based. In short, it runs like this:
(§2)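 Human lymphocytes exposed for 3 h with or without rat liver S9, or 28 h without S9, with 1% DMSO as vehicle control. Replication index = (binucleated + 2 × multinucleated cells)/total cells. Cytotoxicity (%) = 100 − (RI treated/RI vehicle) × 100.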

Series [7] can be described thus: Tmax in Beagle dog plasma at 5 mg/kg, po via gavage by HPLC/MS analysis. The format is ADME, organism-based, Canis lupus familiaris.
Series [8] relates to Salmonella typhimurium. The experiment in a line: Genotoxicity in Salmonella typhimurium TA100 assessed as number of revertants per plate at 5000 ug/plate in presence of rat liver S9 fraction by Ames test (reference value: 141 +/- 1). In kind it is toxicity. Conditions: salmonella enterica subsp. enterica serovar typhimurium. Background: In the Ames test, an excess of revertant colonies over the control signals mutagenicity.

The nature of series [9]: AUC in rat at 2000 mg/kg administered via oral gavage. The format is ADME, organism-based. To be noted: in vivo.
The subject of series [10] is Lymphocyte. The series is described as follows: Genotoxicity in human lymphocytes assessed as replication index at 355.15 ug/mL after 28 hrs in absence of rat liver S9 fraction by micronucleus assay relative to control. The format is toxicity, cell-based. The method, boiled down: as §2
Series [11] relates to Salmonella typhimurium. The experiment in a line: Genotoxicity in Salmonella typhimurium TA100 assessed as number of revertants per plate at 500 ug/plate in presence of rat liver S9 fraction by Ames test (reference value: 141 +/- 1). The format is toxicity. To be noted: salmonella enterica subsp. enterica serovar typhimurium.
For series [12], the system named is Salmonella typhimurium. The experiment in a line: Genotoxicity in Salmonella typhimurium TA1537 assessed as number of revertants per plate at 5000 ug/plate in absence of rat liver S9 fraction by Ames test (reference value: 19 +/- 9). To be noted: salmonella enterica subsp. enterica serovar typhimurium. In kind it is toxicity.
Series [13] deals with Rattus norvegicus. The experiment in a line: Genotoxicity in rat assessed as change in polychromatic erythrocytes in bone marrow at 500 mg/kg administered via oral gavage measured after 24 hrs post dose by micronucleus assay relative to control. The format is toxicity, organism-based. Conditions: in vivo.
In series [14] the test system is Lymphocyte. The series is described as follows: Genotoxicity in human lymphocytes assessed as increase in frequency of micronucleated cells at 355.15 ug/mL after 3 hrs in presence of rat liver S9 fraction by micronucleus assay (reference value: 0.63%). The format is toxicity, cell-based. To be noted: s9, 3 h.
Series [15] concerns Salmonella typhimurium. The series is described as follows: Genotoxicity in Salmonella typhimurium TA1535 assessed as number of revertants per plate at 50 ug/plate in absence of rat liver S9 fraction by Ames test (reference value: 10 +/- 3). In kind it is toxicity. Conditions: salmonella enterica subsp. enterica serovar typhimurium.
Series [16] deals with Salmonella typhimurium. The experiment in a line: Genotoxicity in Salmonella typhimurium TA100 assessed as number of revertants per plate at 5 ug/plate in presence of rat liver S9 fraction by Ames test (reference value: 141 +/- 1). The format is toxicity. To be noted: salmonella enterica subsp. enterica serovar typhimurium.
Series [17] can be described thus: Terminal half life in Sprague-Dawley rat at 5 mg/kg, iv by HPLC/MS analysis. In kind it is ADME, organism-based. Conditions: in vivo, read-out: beta t1/2 (converted).
Series [18] deals with Plasmodium falciparum. The experiment in a line: Antimalarial activity against Plasmodium falciparum Dd2 infected in human erythrocytes assessed as reduction in [3H]-hypoxanthine incorporation preincubated for 24 hrs followed by [3H]-hypoxanthine addition measured after 24 hrs by scintillation counting method. The format is functional, cell-based.
For series [19], the system named is Plasmodium falciparum. The series is described as follows: Antimalarial activity against Plasmodium falciparum FCB infected in human erythrocytes assessed as reduction in [3H]-hypoxanthine incorporation preincubated for 24 hrs followed by [3H]-hypoxanthine addition measured after 24 hrs by scintillation counting method. In kind it is functional, cell-based.
The subject of series [20] is Plasmodium falciparum. The series is described as follows: Antimalarial activity against Plasmodium falciparum K1 infected in human erythrocytes assessed as reduction in [3H]-hypoxanthine incorporation preincubated for 24 hrs followed by [3H]-hypoxanthine addition measured after 24 hrs by scintillation counting method. The format is functional, cell-based.
Series [21] in a line: Terminal half life in Sprague-Dawley rat at 5 mg/kg, po via gavage by HPLC/MS analysis. In kind it is ADME, organism-based. To be noted: in vivo, read-out: beta t1/2 (converted).
For series [22], the system named is Salmonella typhimurium. The experiment in a line: Genotoxicity in Salmonella typhimurium TA98 assessed as number of revertants per plate at 150 ug/plate in presence of rat liver S9 fraction by Ames test (reference value: 19 +/- 8). The format is toxicity. Conditions: salmonella enterica subsp. enterica serovar typhimurium.
The test system of a further series is Escherichia coli. The experiment in a line: Genotoxicity in Escherichia coli WP2uvrA assessed as number of revertants per plate at 5 ug/plate in presence of rat liver S9 fraction by Ames test (reference value: 42 +/- 6). In kind it is toxicity.
Series [23] has as its system Lymphocyte. The experiment in a line: Genotoxicity in human lymphocytes assessed as increase in frequency of micronucleated cells at 160 ug/mL after 3 hrs in presence of rat liver S9 fraction by micronucleus assay (reference value: 0.63%). In kind it is toxicity, cell-based. To be noted: s9, 3 h.
For series [24], the system named is Salmonella typhimurium. The experiment in a line: Genotoxicity in Salmonella typhimurium TA1537 assessed as number of revertants per plate at 50 ug/plate in absence of rat liver S9 fraction by Ames test (reference value: 19 +/- 9). In kind it is toxicity. To be noted: salmonella enterica subsp. enterica serovar typhimurium.
The subject of series [25] is Salmonella typhimurium. The experiment in a line: Genotoxicity in Salmonella typhimurium TA1535 assessed as number of revertants per plate at 150 ug/plate in absence of rat liver S9 fraction by Ames test (reference value: 10 +/- 3). In kind it is toxicity. To be noted: salmonella enterica subsp. enterica serovar typhimurium.
Series [26] has as its system Plasmodium falciparum. The series is described as follows: Antimalarial activity against Plasmodium falciparum 7G8 infected in human erythrocytes assessed as reduction in [3H]-hypoxanthine incorporation preincubated for 24 hrs followed by [3H]-hypoxanthine addition measured after 24 hrs by scintillation counting method. In kind it is functional, cell-based.
In series [27] the test system is Salmonella typhimurium. The experiment in a line: Genotoxicity in Salmonella typhimurium TA98 assessed as number of revertants per plate at 150 ug/plate in absence of rat liver S9 fraction by Ames test (reference value: 14 +/- 6). In kind it is toxicity. Conditions: salmonella enterica subsp. enterica serovar typhimurium.
The subject of series [28] is Salmonella typhimurium. The series is described as follows: Genotoxicity in Salmonella typhimurium TA1535 assessed as number of revertants per plate at 5000 ug/plate in absence of rat liver S9 fraction by Ames test (reference value: 10 +/- 3). Conditions: salmonella enterica subsp. enterica serovar typhimurium. In kind it is toxicity.
The test system of series [29] is Salmonella typhimurium. The series is described as follows: Genotoxicity in Salmonella typhimurium TA1537 assessed as number of revertants per plate at 150 ug/plate in absence of rat liver S9 fraction by Ames test (reference value: 19 +/- 9). In kind it is toxicity. Conditions: salmonella enterica subsp. enterica serovar typhimurium.

Four compounds from ChEMBL document CHEMBL4038305, “Benzoxaborole Antimalarial Agents. Part 5. Lead Optimization of Novel Amide Pyrazinyloxy Benzoxaboroles and Identification of a Preclinical Candidate” (J Med Chem, 2017) can be followed below.

A word on the IC50: it is the midpoint of a concentration-inhibition curve. What is called Tmax is the time at which the peak concentration occurs. The term AUC denotes the area under the concentration-time curve, a measure of exposure.

As for `Cc1c(Oc2cnc(C(=O)N3CC(O)(C(C)C)C3)cn2)ccc2c1B(O)OC2`, the survival at 11 mg/kg in the series with Plasmodium berghei [1] stood at 20%.
As to `Cc1c(Oc2cnc(C(=O)NCCO)cn2)ccc2c1B(O)OC2`, the Activity entry in the series with Lymphocyte [2] is “Non-Toxic”.
For `Cc1c(Oc2cnc(C(=O)NC(C)CO)cn2)ccc2c1B(O)OC2` (stereo not given), the survival at 0.3 mg/kg in the series on Plasmodium berghei [3] stood at 20%.
`Cc1c(Oc2cnc(C(=O)N3CC(C)(O)C3)cn2)ccc2c1B(O)OC2`: the Activity in the series on Rattus norvegicus [4] is on record as -12%; in the series on Lymphocyte [6] it was 7%; in the series with Salmonella typhimurium [8] it was 31; in the series on Lymphocyte [10] it was 33%; in the series on Salmonella typhimurium [11], 132; with Salmonella typhimurium [12], 10. The Activity with Rattus norvegicus [13] is reported as -4%; in the series with Lymphocyte [14], 0.73%; with Salmonella typhimurium [15], 8; in the series with Salmonella typhimurium [16], 128; with Salmonella typhimurium [22] it was 10; with Escherichia coli it was 37. Besides, the Activity in the series with Lymphocyte [23] worked out at 0.5%; in the series with Salmonella typhimurium [24], 12; with Salmonella typhimurium [25], 8; with Salmonella typhimurium [27], 13; in the series with Salmonella typhimurium [28] it was 4; in the series with Salmonella typhimurium [29] it was 15. In addition, the IC50 in the series on Plasmodium falciparum [5] was 36 nM; with Plasmodium falciparum [18], 53 nM; in the series with Plasmodium falciparum [19], 66 nM; in the series with Plasmodium falciparum [20], 62 nM; in the series on Plasmodium falciparum [26] it was 35 nM. In series [7], the Tmax amounted to 1.2 h. In [9], this compound came in with an area under the curve (AUC) of 742 µg·h/mL. The half-life in series [17] is 4.6 h; in series [21], 5.2 h.
